Sampled rows, rich in hits. Any-hit rate of the full collection: about 1.7%.
Rpn11 block – Rpn11 (human) deubiquitinase inhibition | hit rate 0.59% among 360,000 | human 26S proteasome, Ub4-pepOG fluorescence polarization; 20S core pre-blocked with epoxomicin | inhibition, % at 20 µM;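 active means inhibition at 20 µM, scaled to each plate's controls, above about 33%, limit read from the data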
Target sequence (O00487 whole entry, looked up): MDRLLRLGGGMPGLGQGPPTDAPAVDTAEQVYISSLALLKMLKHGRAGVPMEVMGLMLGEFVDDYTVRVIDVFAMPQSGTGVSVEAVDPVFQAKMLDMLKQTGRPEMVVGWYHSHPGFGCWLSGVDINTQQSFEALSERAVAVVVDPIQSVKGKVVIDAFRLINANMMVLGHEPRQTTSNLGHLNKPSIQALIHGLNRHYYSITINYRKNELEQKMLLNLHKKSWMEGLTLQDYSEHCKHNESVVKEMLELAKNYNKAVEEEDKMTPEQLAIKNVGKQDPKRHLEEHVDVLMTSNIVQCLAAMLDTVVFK
PLC-gamma1 inh – PLC-gamma1 (human) inhibition, primary screen. P19174. purified PLC-gamma1, fluorogenic substrate, fluorescence. inhibition, % at 12.2 µM. hit rate 0.84% among 370,000. AID 720700; in the data active means inhibition above about 9.5%
PLC-beta3 inh – inhibitors of human phospholipase C beta3; Q01970; Purified PLC-beta3, fluorogenic substrate, fluorescence; inhibition, % at 12.2 µM; hit rate 0.18% among 370,000
UCH37 inh – blocks the human deubiquitinase UCH37 | inhibition, % (concentration not given with the values) | hit rate 0.33% among 330,000 | Q9Y5K5 | AID 588478 | purified proteasome/UCH37, Ub-AMC cleavage fluorescence;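 active means mean inhibition over replicate wells above about 20%, limit read from the data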
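Material: Human UCH37 enzyme supplied as purified proteasome complex | Schedule: 30 min preincubation with enzyme, 25 min cleavage at room temperature | Detection: AMC fluorescence 355/460 nm | Measure: % inhibition of Ub-AMC cleavage fluorescence | Controls: Wells without proteasome as full block, compound-free enzyme plus substrate as uninhibited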
PLCg1 ctr – PLC-gamma1 inhibition, counter-screen for PLC-beta3 hits; shares compounds with PLC-gamma1 inh; purified PLC-gamma1, fluorogenic substrate, fluorescence; hit rate 3.1% among 3,300; inhibition, % at 12.3 µM; AID 743258; in the data active means inhibition above about 9.5%
PLCbeta3 conf – confirmation of human PLC-beta3 inhibitors; hit rate 1% among 3,300; inhibition, % at 12.3 µM; AID 743261; shares compounds with PLC-gamma1 inh; purified PLC-beta3, fluorogenic substrate fluorescence
Of the large screens only hits and unclear results are named; the others gave an inactive call (follow-up assays come after a bar, where shown). Unless noted, no stated cut-off is given here; in the data, active means inhibition above about 11%; inactive means the rest.

COc1ccc(CCNC(=O)CCNS(=O)(=O)c2cccc3nsnc23)cc1OC	PLC-gamma1 inh 11 | PLCg1 ctr inactive | PLCbeta3 conf inactive
OCC[C@H]1C[C@@H](O)[C@H](O)[C@]2(CCc3ccccc3O2)O1	PLC-beta3 inh 11 | PLCg1 ctr inactive | PLCbeta3 conf inactive
C#CCOCCOCCOCCNc1nc(N2CCOCC2)nc(N2CCN(C(=O)CCCCCCCCCCNC(=O)[C@H]([C@@H](C)CC)n3cc(CCCCN=C(N)N)nn3)CC2)n1	none (no result: UCH37 inh)
Cc1ccc(OCC(=O)Nc2sc3c(c2C#N)CC(C)(C)NC3(C)C)cc1	PLC-gamma1 inh 10 | PLCg1 ctr inactive | PLCbeta3 conf inactive
CC(C)(C)NC(=O)NC(=O)COc1ccc(Br)cc1Br	PLC-gamma1 inh 11 | PLCg1 ctr inactive | PLCbeta3 conf inactive
C#CCN1C(=O)S/C(=C/c2cc(C)n(CC)c2C)C1=O	none
Nc1n[nH]c(N)c1N=Nc1ccc(Cl)cc1	PLC-gamma1 inh 20, PLC-beta3 inh 14 | PLCg1 ctr inactive | PLCbeta3 conf inactive
Cc1cc(C)nc(N/N=C/c2ccccc2OCc2ccc([N+](=O)[O-])cc2)n1	PLC-gamma1 inh 13 (no result: UCH37 inh) | PLCg1 ctr inactive | PLCbeta3 conf inactive
Cc1cccc(CCN2C(N(C)C)=NC[C@@H]2Cc2ccccc2)c1	none
CCc1ccc(OCC(=O)Nc2ccc3c(c2)OCCO3)cc1	PLC-gamma1 inh 9.5 | PLCg1 ctr inactive | PLCbeta3 conf inactive
O=C1c2ccccc2S(=O)(=O)c2cc(N3CCN(c4ccccc4)CC3)ccc21	none (no result: Rpn11 block)
CC(C=NO)Cc1ccc2c(c1)OCO2 (stereo not drawn)	none (no result: Rpn11 block, PLC-gamma1 inh, PLC-beta3 inh)
O=C(COC(=O)c1ccc(Br)cc1)NCC1CCCO1 (stereo not drawn)	PLC-beta3 inh 12 | PLCg1 ctr inactive | PLCbeta3 conf inactive
COc1cccc2cc(/C(=N/O)c3ccc(Br)cc3)oc12	none (no result: UCH37 inh)
Cc1c(C(=O)NN=Cc2cccnc2)sc(=S)n1C	none (no result: Rpn11 block, PLC-gamma1 inh, PLC-beta3 inh)
COC(=O)NN=Cc1cc2c(cc1Br)OCO2	none (no result: Rpn11 block, PLC-gamma1 inh, PLC-beta3 inh)
O=C(COC(=O)C1=COCCO1)Nc1ccccc1Oc1ccccc1	PLC-beta3 inh 11 | PLCg1 ctr inactive | PLCbeta3 conf inactive
N#C/C(=C\c1ccco1)C(=O)NCC1CCCO1 (stereo not drawn)	PLC-gamma1 inh 11, PLC-beta3 inh 13 | PLCg1 ctr inactive | PLCbeta3 conf inactive
CC(=NNC(=O)c1nc(C)cc(C)n1)c1ccccc1	none (no result: Rpn11 block, PLC-gamma1 inh, PLC-beta3 inh)
Cc1cccnc1NC(=O)Nc1cccc(C(F)(F)F)c1	PLC-gamma1 inh 10 | PLCg1 ctr inactive | PLCbeta3 conf inactive
N#Cc1cc2ccccc2nc1SCC(=O)Nc1ccc(S(=O)(=O)N2CCCC2)cc1	none (not shown: Rpn11 block)
Cc1occc1C(=O)NCc1ccc2c(c1)OCO2	PLC-gamma1 inh 11 | PLCg1 ctr inactive | PLCbeta3 conf inactive
CCOC(=O)C(C#N)=NNc1ccc(S(=O)(=O)N2CCc3ccccc32)cc1	none (no result: Rpn11 block, PLC-gamma1 inh, PLC-beta3 inh)
CC(=NNc1cc(Cl)nc(C)n1)c1ccccc1	none (no result: Rpn11 block, PLC-gamma1 inh, PLC-beta3 inh)
OCC[C@H]1C[C@@H](O)[C@H](O)[C@@]2(CCc3ccccc3O2)O1	none
O=C(NCC1CCCO1)C(c1cccnc1)N(C(=O)Cc1cccs1)c1cccnc1 (stereo not drawn)	PLC-gamma1 inh 11, PLC-beta3 inh 13 | PLCg1 ctr inactive | PLCbeta3 conf inactive
COc1ccc(NC(=O)C2CCCN(S(C)(=O)=O)C2)cc1OC (stereo not drawn)	PLC-gamma1 inh 10 | PLCg1 ctr inactive | PLCbeta3 conf inactive
Cc1ccc(S(=O)(=O)CCc2nnc(NC(=O)C3CCCCC3)s2)cc1	none
O=C(CN1CCN(C(=O)N2CCCCC2)CC1)Nc1ccc(F)cc1	PLC-gamma1 inh 11 | PLCg1 ctr inactive | PLCbeta3 conf inactive
CC(=O)OCC(=O)Nc1ccc(Cl)cc1Cl	PLC-gamma1 inh 10 | PLCg1 ctr inactive | PLCbeta3 conf inactive
Cc1cnc(C(=O)OCC(=O)NCc2ccc3c(c2)OCO3)cn1	PLC-beta3 inh 11 | PLCg1 ctr inactive | PLCbeta3 conf inactive
O=C(NCCCN1CCCC1=O)NC1CCCCC1	PLC-beta3 inh 11 | PLCg1 ctr inactive | PLCbeta3 conf inactive
CC(=NNC(=O)C1CC1)c1cccnc1	none (no result: Rpn11 block, PLC-gamma1 inh, PLC-beta3 inh)
O=C(O)C1CCCCC1C(=O)Nc1nccs1 (stereo not drawn)	PLC-gamma1 inh 12 | PLCg1 ctr inactive | PLCbeta3 conf inactive
COC(=O)c1cc(COC(=O)c2nc3nc(C)cc(C)n3n2)oc1C	PLC-beta3 inh 12 | PLCg1 ctr inactive | PLCbeta3 conf inactive

Assay outcomes: PubChem, several laboratories
